Tests used:
Cavia porcellus = species on record: Cavia porcellus; test: In vitro molar concentration required to block [Ca2+] -induced contraction of K+-depolarized taenia cecum of guinea pigs; format: functional; conditions: Caecum
In short: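 Guinea pig taenia cecum washed with Ca2+-free high-K+ Krebs solution after equilibration. Compound applied 5 min before CaCl2 (3 × 10^-4 M). Contraction recorded isotonically.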

Mus musculus = species on record: Mus musculus; test: Effect on acute thrombic death induced by collagen in mice; format: functional; conditions: read-out: ID50 (the source's name)
In short: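 Male ddY mice (20-30 g) given compound orally as 0.5% tragacanth suspension 3 h before rapid tail-vein injection (2 s) of collagen (type III, 3 mg/mL in acetic acid/Tris pH 7.4), about 30 mg/kg, set so […] within 3 min. Survival scored; % inhibition = (St - Sc)/(100 - Sc); ID50 in mg/kg po; n=8 treated, 12 control.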

Rattus norvegicus [1] = test: Hypotensive effect in Spontaneously hypertensive rats as maximum decrease in systolic blood pressure at 10 mg/kg, po dose; format: functional, Artery
In short: (§1)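 Male SHR, 300-400 g, conscious, 6-13 animals. Oral dosing as a 0.5% methylcellulose suspension. Systolic pressure by tail-cuff plethysmography at 0, 1, 3, 6, 9 and 24 h after dosing; heart rate from pulse over 4 s. Value is maximum SBP fall, mean ± SEM of six animals; Dunnett's test.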

Rattus norvegicus [2] = test: Hypotensive effect in Spontaneously hypertensive rats as maximum decrease in systolic blood pressure at 30 mg/kg, po dose; format: functional, Artery; in short: as §1
Rattus norvegicus [3] = test: Hypotensive effect in Spontaneously hypertensive rats as maximum decrease in systolic blood pressure at 100 mg/kg, po dose; format: functional, Artery; in short: as §1
[4] = Ratio between EC10 and EC30 in isolated rabbit hearts in His bundle ventricular intervals; format: functional
Oryctolagus cuniculus [5] = species on record: Oryctolagus cuniculus; test: Electrophysiological effect in isolated rabbit hearts as molar concentration that prolongs the His bundle ventricular (H-V) conduction time by 10%; format: functional, Cardiac ventricle
Oryctolagus cuniculus [6] = species on record: Oryctolagus cuniculus; test: Electrophysiological effect in isolated rabbit hearts as molar concentration that prolongs the atrio-His bundle (A-H) conduction time by 30%; format: functional

SMILES	IC50 (Cavia porcellus) [µM]	also measured
CC(=O)N1c2ccccc2SC1c1ccccc1OCCCN(C)C1CCCCC1 (configuration not stated)	1.7	–
CC(=O)N1c2ccccc2SC1c1cc([N+](=O)[O-])ccc1OCCCCN1CCC(C(=O)c2ccccc2)CC1 (configuration not stated)	4.8	–
CCC(=O)N1c2ccccc2SC1c1cc(OC)ccc1OCCCCCN(C)C1CCCCC1 (configuration not stated)	7	–
COc1ccc(OCCCCCN(C)CCc2ccc(OC)c(OC)c2)c(C2Sc3ccccc3N2C(C)=O)c1 (configuration not stated)	1.3	–
CC(=O)N1c2ccccc2SC1c1ccc(OCCCN(C)C)cc1 (configuration not stated)	5.5	–
CC(=O)N1CCSC1c1ccc(OCCN(C)C)cc1 (configuration not stated)	> 100	–
COC(=O)C1=C(C)NC(C)=C(C(=O)OC)C1c1ccccc1[N+](=O)[O-] [NIFEDIPINE]	–	ED50 (Mus musculus): > 30 mg/kg
CC(=O)N1c2ccccc2SC1c1cc([N+](=O)[O-])ccc1OCCCN(C)C (configuration not stated)	6.2	–
COc1ccc(OCCCCN(C)C2CCCCC2)c(C2Sc3ccccc3N2C(C)=O)c1 (configuration not stated)	4	–
CC(=O)N1c2ccccc2SC1c1ccccc1OCCCN(C)C (configuration not stated)	10	–
COc1ccc(OCCCN2CCN(CCc3ccc(OC)c(OC)c3)CC2)c(C2Sc3ccccc3N2C(C)=O)c1 (configuration not stated)	3	–
COc1ccc(OCCCCN(C)CCc2ccc(OC)c(OC)c2)c(C2Sc3ccccc3N2C(C)=O)c1 (configuration not stated)	0.66	–
COc1ccc(OCCCN(C)CCc2cc(OC)c(OC)c(OC)c2)c(C2Sc3ccccc3N2C(C)=O)c1 (configuration not stated)	0.78	–
COc1ccc(OCCCCCCN2CCN(CCc3ccc(OC)c(OC)c3)CC2)c(C2Sc3ccccc3N2C(C)=O)c1 (configuration not stated)	11	–
COc1cccc(C2Sc3ccccc3N2C(C)=O)c1OCCCN(C)C (configuration not stated)	13	–
COc1ccc(OCCCN2CCC(C(=O)c3ccccc3)CC2)c(C2Sc3ccccc3N2C(C)=O)c1 (configuration not stated)	11	–
COc1ccc(OCCCCN2CCC(C(=O)c3ccc(F)cc3)CC2)c(C2Sc3ccccc3N2C(C)=O)c1 (configuration not stated)	1.6	–
CC(=O)N1c2ccccc2SC1c1cc([N+](=O)[O-])ccc1OCCCCN(C)C1CCCCC1 (configuration not stated)	5.4	–
CCC(=O)N1c2ccccc2SC1c1cc(OC)ccc1OCCCCN1CCC(C(=O)c2ccccc2)CC1 (configuration not stated)	10	–
CC(=O)N1c2ccccc2SC1c1cc(Cl)ccc1OCCCCN1CCC(C(=O)c2ccccc2)CC1 (configuration not stated)	13	–
COc1ccc(OCCCCN(C)CCCc2ccc(OC)c(OC)c2OC)c(C2Sc3ccccc3N2C(C)=O)c1 (configuration not stated)	1.2	–
COc1ccc(OCCCCN2CCN(CCc3ccc(OC)c(OC)c3)CC2)c(C2Sc3ccccc3N2C(C)=O)c1 (configuration not stated)	0.64	–

SMILES	IC50 (Cavia porcellus) [µM]	also measured
COc1ccc(OCCCCCCN(C)C2CCCCC2)c(C2Sc3ccccc3N2C(C)=O)c1 (configuration not stated)	4.2	–
COc1ccc(OCCCCCN2CCN(CCc3ccc(OC)c(OC)c3)CC2)c(C2Sc3ccccc3N2C(C)=O)c1 (configuration not stated)	0.82	–
COc1ccc(OCCCCN(C)CC(C)c2ccc(OC)c(OC)c2)c(C2Sc3ccccc3N2C(C)=O)c1 (configuration not stated)	1.6	–
CC(=O)N1CCSC1c1cc([N+](=O)[O-])ccc1OCCCN(C)C (configuration not stated)	4.1	–
COc1ccc(OCCCCCN(C)C2CCCCC2)c(C2Sc3ccccc3N2C=O)c1 (configuration not stated)	2.7	–
CC(=O)N1c2ccccc2SC1c1cc(Cl)ccc1OCCCN(C)C (configuration not stated)	3.8	–
CC(=O)N1c2ccccc2SC1c1cccc(OCCCN(C)C)c1 (configuration not stated)	11	–
COc1ccc(CCN(C)CCCC(C#N)(c2ccc(OC)c(OC)c2)C(C)C)cc1OC (configuration not stated) [VERAPAMIL]	0.1	ED50 (Mus musculus): > 30 mg/kg; Decrease of SBP (Rattus norvegicus [1]): 24.2 mmHg; Decrease of SBP (Rattus norvegicus [2]): 83.3 mmHg
COc1ccc(OCCCN(C)C)c(C2Sc3ccccc3N2C(C)=O)c1 (configuration not stated)	1.6	–
COc1ccc(OCCCN(C)CCc2ccc(OC)c(OC)c2OC)c(C2Sc3ccccc3N2C(C)=O)c1 (configuration not stated)	2	–
CC(=O)N1c2ccccc2SC1c1ccccc1OCCN(C)C (configuration not stated)	17	–
Clc1ccccc1CN1CCc2sccc2C1 [TICLOPIDINE]	–	ED50 (Mus musculus): 260 mg/kg
CNCCCCOc1ccc(OC)cc1C1Sc2ccccc2N1C(C)=O (configuration not stated)	2	–
COc1ccc(OCCCCN2CCC(C(=O)c3ccccc3)CC2)c(C2Sc3ccccc3N2C(C)=O)c1 (configuration not stated)	1.4	–
COc1cc(CCN2CCN(CCCCOc3ccc(Cl)cc3C3Sc4ccccc4N3C(C)=O)CC2)cc(OC)c1OC (configuration not stated)	2.3	–
CC(=O)N1c2ccccc2SC1c1ccc(OCCCN(C)C2CCCCC2)cc1 (configuration not stated)	4.4	–
COc1ccc(OCCCCCN(C)CCc2cc(OC)c(OC)c(OC)c2)c(C2Sc3ccccc3N2C(C)=O)c1 (configuration not stated)	1.3	–
COc1ccc(OCCCCN2CCC(C(=O)c3ccccc3)CC2)c(C2SCCN2C(C)=O)c1 (configuration not stated)	410	–
COc1ccc(OCCCCN)c(C2Sc3ccccc3N2C(C)=O)c1 (configuration not stated)	> 100	–
COc1ccc(OCCCCN2CCC(C(=O)c3ccc(F)cc3)CC2)c(C2Sc3ccccc3N2C=O)c1 (configuration not stated)	4.8	–
COc1cccc(C2Sc3ccccc3N2C(C)=O)c1OCCCCN(C)C1CCCCC1 (configuration not stated)	8.8	–
COc1ccc(OCCCCNCCc2cc(OC)c(OC)c(OC)c2)c(C2Sc3ccccc3N2C(C)=O)c1 (configuration not stated)	6.5	–

SMILES	IC50 (Cavia porcellus) [µM]	also measured
COc1ccc([C@@H]2Sc3ccccc3N(CCN(C)C)C(=O)[C@@H]2OC(C)=O)cc1 [DILTIAZEM]	0.17	ED50 (Mus musculus): > 30 mg/kg; Decrease of SBP (Rattus norvegicus [3]): 44.2 mmHg; Ratio [4]: 6.5; EC10 (Oryctolagus cuniculus [5]): 2.6 µM; EC30 (Oryctolagus cuniculus [6]): 0.44 µM; Decrease of SBP (Rattus norvegicus [2]): 22.5 mmHg
COc1ccc(OCCCCN(C)CCc2cc(OC)c(OC)c(OC)c2)c(C2Sc3ccccc3N2C(C)=O)c1 (configuration not stated)	0.13	ED50 (Mus musculus): 12 mg/kg; Decrease of SBP (Rattus norvegicus [3]): 87.5 mmHg; EC10 (Oryctolagus cuniculus [5]): 0.2 µM; Decrease of SBP (Rattus norvegicus [2]): 48.3 mmHg
COc1ccc(OCCCCN2CCN(CCc3cc(OC)c(OC)c(OC)c3)CC2)c(C2Sc3ccccc3N2C=O)c1 (configuration not stated)	2.6	–
COc1ccc(OCCCCCN(C)C2CCCCC2)c(C2Sc3ccccc3N2C(C)=O)c1 (configuration not stated)	1.2	–
CC(=O)N1c2ccccc2SC1c1ccc(OCCN(C)C)cc1 (configuration not stated)	36	–
COc1ccc(OCCCCN2CCN(CCc3cc(OC)c(OC)c(OC)c3)CC2)c(C2Sc3ccccc3N2C(C)=O)c1 (configuration not stated)	0.47	–
COc1ccc(OCCCCCN2CCC(C(=O)c3ccccc3)CC2)c(C2Sc3ccccc3N2C(C)=O)c1 (configuration not stated)	17	–
CCN(CCCCOc1ccc(OC)cc1C1Sc2ccccc2N1C(C)=O)CCc1cc(OC)c(OC)c(OC)c1 (configuration not stated)	1	–
COc1ccc(OCCCN(C)CCc2ccc(OC)c(OC)c2)c(C2Sc3ccccc3N2C(C)=O)c1 (configuration not stated)	0.78	–
COc1ccc(OCCCCN(CCc2cc(OC)c(OC)c(OC)c2)C(C)C)c(C2Sc3ccccc3N2C(C)=O)c1 (configuration not stated)	0.13	–
COc1ccc(OCCCCN(C)CCc2ccc(OC)c(OC)c2OC)c(C2Sc3ccccc3N2C(C)=O)c1 (configuration not stated)	0.34	–
COc1ccc(OCCCN(C)C2CCCCC2)c(C2Sc3ccccc3N2C(C)=O)c1 (configuration not stated)	4.2	–
CC(=O)N1CCSC1c1ccccc1OCCN(C)C (configuration not stated)	> 100	–
COC(=O)C1=C(C)NC(C)=C(C(=O)OCCN(C)Cc2ccccc2)C1c1cccc([N+](=O)[O-])c1 (configuration not stated) [NICARDIPINE]	–	ED50 (Mus musculus): > 30 mg/kg
COc1ccc(OCCCCN(CCc2cc(OC)c(OC)c(OC)c2)C2CC2)c(C2Sc3ccccc3N2C(C)=O)c1 (configuration not stated)	1.2	–
CCC(=O)N1c2ccccc2SC1c1cc(OC)ccc1OCCCCN1CCN(CCc2cc(OC)c(OC)c(OC)c2)CC1 (configuration not stated)	1.2	–
CN(CCCOc1ccccc1C1Sc2ccccc2N1C=O)C1CCCCC1 (configuration not stated)	4	–
CCC(=O)N1c2ccccc2SC1c1ccccc1OCCCN(C)C1CCCCC1 (configuration not stated)	3.2	–
COc1ccc(OCCCCN2CCC(C(=O)c3ccc(Cl)cc3)CC2)c(C2Sc3ccccc3N2C(C)=O)c1 (configuration not stated)	8.7	–
COc1ccc(OCCCCCN(C)CCc2ccc(OC)c(OC)c2OC)c(C2Sc3ccccc3N2C(C)=O)c1 (configuration not stated)	8	–

From ChEMBL document CHEMBL1124109, “Novel calcium antagonists. Synthesis and structure-activity relationship studies of benzothiazoline derivatives” (J Med Chem, 1988)
